Experimental data of several laboratories.
Organism: Pseudomonas aeruginosa
Effect on: microbial growth

| Structure (SMILES) | technique | strain | time | MIC |
| --- | --- | --- | --- | --- |
| CCCCCCC/C=C/C(=O)N1C(=O)/C(=C(/C)O)C(=O)C1CCCCN (stereo not shown) |  | PA01 |  | > 200 µg/mL |
| CN(C)[C@@H]1C(O)=C(C(N)=O)C(=O)[C@@]2(O)C(O)=C3C(=O)c4c(O)cnc(-c5ccccc5)c4C[C@H]3C[C@@H]12.Cl.Cl | broth dilution | ATCC27853 |  | > 32 µg/mL |
| CC(C)Oc1c(NC(=O)c2ccc(NC(=O)[C@H](CC(N)=O)NC(=O)c3cccc(-c4cccc(C#N)c4)c3)cc2)ccc(C(=O)Nc2ccc(C(=O)O)cc2)c1O |  | PA14 |  | > 64 µg/mL |
| O=[N+]([O-])c1ccc(-c2nc3cc(F)ccc3[nH]2)o1 | broth dilution | ATCC27853 |  | > 64 µg/mL |
| CNC(C)C1CCC(N)C(OC2C(N)CC(N)C(OC3OCC(C)(O)C(NC)C3O)C2O)O1 (stereo not shown) | broth dilution | PAO1 |  | 4 µg/mL |
| Cc1ccc(C)n1-c1ccc(C(=O)NNC=O)cc1 | broth dilution | ATCC10145 | 18 h | 125 µg/mL |
| CN(C)c1cc(NC(=O)CNC(C)(C)C)c(O)c2c1C[C@H]1C[C@H]3[C@H](N(C)C)C(O)=C(C(N)=O)C(=O)[C@@]3(O)C(O)=C1C2=O | broth dilution | ATCC27853 |  | 8 µg/mL |
| C/C(O)=C1\C(=O)C(CC(C)C)N(C(=O)C=Cc2ccccc2)C1=O (stereo not shown) |  | PA01 |  | > 200 µg/mL |
| C/C(=C\c1ccc(C#N)cc1)C(=O)Nc1ccc(C(=O)N[C@@H](CC(N)=O)C(=O)Nc2ccc(C(=O)Nc3ccc(C(=O)Nc4ccc(C(=O)O)cc4)c(O)c3OC(C)C)cc2)cc1 |  | PA14 |  | 1 µg/mL |
| O=C(Cc1ccc(O)c(O)c1)NCCCCCCCC[P+](c1ccccc1)(c1ccccc1)c1ccccc1.[Br-] | broth dilution | ATCC27853 | 18 h | > 32 µg/mL |
| O=c1cc(-c2ccccc2)oc2cc(O)cc(O)c12 | broth dilution | PAO1 |  | 128 µg/mL |
| CCCNc1nc(N(C)C)c2c(c1O)C(=O)C1=C(O)[C@]3(O)C(=O)C(C(N)=O)=C(O)[C@@H](N(C)C)[C@@H]3C[C@@H]1C2.Cl.Cl | broth dilution | ATCC27853 |  | > 32 µg/mL |
| CC(C)(C)Oc1ccc(CC2NC(=O)C(C(=O)NC(C(=O)NC3C(=O)N4C3SC(C)(C)C4C(=O)O)c3ccccc3)=C2O)cc1 (stereo not shown) |  |  |  | 12.5 µg/mL |
| CC(C)Oc1c(NC(=O)c2ccc(NC(=O)[C@H](CC(N)=O)NC(=O)c3ccc(NC(=O)c4ccc(C#N)cc4)cc3)cc2)ccc(C(=O)N[C@@H]2CONC2=O)c1O |  | PA14 |  | > 64 µg/mL |
| CN(C)[C@@H]1C(O)=C(C(N)=O)C(=O)[C@@]2(O)C(O)=C3C(=O)c4c(cc5ccc(CN6CCCCC6)cc5c4O)C[C@H]3C[C@@H]12 | broth dilution | ATCC27853 |  | 32 µg/mL |
| CC1NC(=O)C(C(=O)NC(C(=O)NC2C(=O)N3C2SC(C)(C)C3C(=O)O)c2ccccc2)=C1O (stereo not shown) |  |  |  | 50 µg/mL |
| CCCc1nc(Cl)c2c(c1O)C(=O)C1=C(O)[C@]3(O)C(=O)C(C(N)=O)=C(O)[C@@H](N(C)C)[C@@H]3C[C@@H]1C2.Cl | broth dilution | ATCC27853 |  | > 32 µg/mL |
| CC(C)Oc1c(NC(=O)c2ccc(NC(=O)[C@H](CC(N)=O)NC(=O)c3ccc(NC(=O)c4ccc([N+](=O)[O-])c(OC(C)C)c4O)cc3)cc2)ccc(C(=O)Nc2ccc(C(=O)O)cc2)c1O |  | PA14 |  | > 64 µg/mL |
| COc1c(C)c(OC)c(C(=O)/C=C/c2ccccc2)c(OC)c1C | broth dilution | ATCC27853 |  | 5000 µg/mL |
| CN(C)[C@@H]1C(O)=C(C(N)=O)C(=O)[C@@]2(O)C(O)=C3C(=O)c4c(cc5ccc(CN(C)S(C)(=O)=O)cc5c4O)C[C@H]3C[C@@H]12 | broth dilution | ATCC27853 |  | 32 µg/mL |
| CC1(C)S[C@@H]2[C@H](NC(=O)C(C(=O)O)c3ccccc3)C(=O)N2[C@H]1C(=O)O (stereo partly shown) | broth dilution | CMCC10104 |  | > 200 µM |
| CC(=O)NCN1N=C(C)C(=NNn2c(-c3ccccc3)nc3ccccc3c2=O)C1=O | broth dilution |  | 24 h | 59.9 µM |
| C/C(=C\c1ccc(O)cc1)C(=O)Nc1ccc(C(=O)N[C@@H](CC(N)=O)C(=O)Nc2ccc(C(=O)Nc3ccc(C(=O)Nc4ccc(C(=O)O)cc4)c(O)c3OC(C)C)cc2)cc1 |  | PA14 |  | 1 µg/mL |
| CN(C)[C@@H]1C(O)=C(C(N)=O)C(=O)[C@@]2(O)C(O)=C3C(=O)c4c(O)cnc(Cl)c4C[C@H]3C[C@@H]12.Cl | broth dilution | ATCC27853 |  | > 32 µg/mL |
| CN(C)[C@@H]1C(O)=C(C(N)=O)C(=O)[C@@]2(O)C(O)=C3C(=O)c4c(cc5ccc(CN6CC(F)C6)cc5c4O)C[C@H]3C[C@@H]12 | broth dilution | ATCC27853 |  | 32 µg/mL |

| Structure (SMILES) | technique | strain | time | MIC |
| --- | --- | --- | --- | --- |
| CN(C)[C@@H]1C(O)=C(C(N)=O)C(=O)[C@@]2(O)C(O)=C3C(=O)c4c(O)c(NC(=O)CNC(C)(C)C)nc(Cl)c4C[C@H]3C[C@@H]12.Cl.Cl.Cl | broth dilution | ATCC27853 |  | > 32 µg/mL |
| O=[N+]([O-])c1ccc(-c2nc3ccccc3n2Cc2ccccc2)cc1 | broth dilution | ATCC27853 |  | 128 µg/mL |
| c1ccc(NCc2ccc(Oc3ccccn3)cc2)cc1 |  |  |  | > 25 µg/mL |
| CC[C@H]1OC(=O)[C@H](C)[C@@H](O[C@H]2C[C@@](C)(OC)[C@@H](O)[C@H](C)O2)[C@H](C)[C@@H](O[C@@H]2O[C@H](C)C[C@H](N(C)C)[C@H]2O)[C@](C)(O)C[C@@H](C)CN(C)[C@H](C)[C@@H](O)[C@]1(C)O | broth dilution |  |  | 100 µg/mL |
| CC(C)CC1NC(=O)C(C(=O)NC(C(=O)NC2C(=O)N3C2SC(C)(C)C3C(=O)O)c2ccccc2)=C1O (stereo not shown) |  |  |  | 12.5 µg/mL |
| Cc1ccc(C)n1-c1ccc(-c2nnc(-c3ccc(N(C)C)cc3)[nH]2)cc1 | broth dilution | ATCC10145 | 18 h | 250 µg/mL |
| CC(C)Oc1c(NC(=O)c2ccc(NC(=O)[C@H](CC(N)=O)NC(=O)c3ccc(NC(=O)c4ccc(C#N)c(F)c4)cc3)cc2)ccc(C(=O)Nc2ccc(C(=O)O)cc2)c1O |  | PA14 |  | 8 µg/mL |
| CCCCCCCCCCCC(=O)Oc1c(C)c(O)c(C(=O)/C=C/c2ccccc2)c(OC)c1C | broth dilution | ATCC27853 |  | 5000 µg/mL |
| CC1=NN(CNC(=O)c2ccccn2)C(=O)C1=NNn1c(-c2ccccc2)nc2ccccc2c1=O | broth dilution |  | 24 h | 52 µM |
| CCCCCCC#Cc1cncc(-c2nnc(SCc3ccc(Cl)cc3)n2C2CC2)c1 |  |  |  | ≥ 20 µg/mL |
| Fc1ccc(-c2nc3ccccc3n2Cc2ccccc2)cc1 | broth dilution | ATCC27853 |  | 128 µg/mL |
| COc1cc(C(=O)Nc2ccc(C(=O)N[C@@H](CC(N)=O)C(=O)Nc3ccc(C(=O)Nc4ccc(C(=O)Nc5ccc(C(=O)O)cc5)c(O)c4OC(C)C)cc3)cc2)ccc1C#N |  | PA14 |  | > 64 µg/mL |
| CO[C@H]1/C=C/O[C@@]2(C)Oc3c(C)c(O)c4c(O)c(c(/C=N/N5CCN(C)CC5)c(O)c4c3C2=O)NC(=O)/C(C)=C\C=C\[C@H](C)[C@H](O)[C@@H](C)[C@@H](O)[C@@H](C)[C@H](OC(C)=O)[C@@H]1C |  | ATCC27853 |  | 16 µg/mL |
| CC1=NN(CNc2ccccc2)C(=O)C1=NNn1c(-c2ccccc2)nc2ccccc2c1=O | broth dilution |  | 24 h | 111 µM |
| O=C(O)c1cn(C2CC2)c2cc(N3CCNCC3)c(F)cc2c1=O |  |  |  | 1.6 µg/mL |
| C=CCOc1c(C)c(O)c(C(=O)/C=C/c2ccccc2)c(OC)c1C | broth dilution | ATCC27853 |  | 5000 µg/mL |
| CC(C)Oc1c(NC(=O)c2ccc(NC(=O)[C@H](CC(N)=O)NC(=O)c3ccc(C#Cc4ccc(C#N)cc4)cc3)cc2)ccc(C(=O)Nc2ccc(C(=O)O)cc2)c1O |  | PA14 |  | > 64 µg/mL |
| CN(C)[C@@H]1C(O)=C(C(N)=O)C(=O)[C@@]2(O)C(O)=C3C(=O)c4c(O)cccc4[C@@](C)(O)[C@H]3C[C@@H]12 |  | ATCC27853 |  | 8 µg/mL |
| C[C@@H](O)[C@H]1C(=O)N2C(C(=O)O)=C(S[C@@H]3CN[C@H](C(=O)N(C)C)C3)[C@H](C)[C@H]12 | broth dilution |  | 24 h | 0.25 µg/mL |
| Cc1ccc(C)n1-c1ccc(-c2nnco2)cc1 | broth dilution | ATCC10145 | 18 h | 4 µg/mL |
| CCCCCCCCCC(=O)Oc1c(C)c(O)c(C(=O)/C=C/c2ccccc2)c(OC)c1C | broth dilution | ATCC27853 |  | 5000 µg/mL |
| O=C(CCCCCCCCCC[P+](c1ccccc1)(c1ccccc1)c1ccccc1)Nc1cc(O)c(O)c(O)c1.[Br-] | broth dilution | ATCC27853 | 18 h | > 32 µg/mL |
| CCCCCCC/C=C/C(=O)N1C(=O)/C(=C(/C)O)C(=O)C1Cc1ccc(OC(C)(C)C)cc1 (stereo not shown) |  | PA01 |  | > 200 µg/mL |
| O=C(Nc1ccc([N+](=O)[O-])cc1F)c1ccccc1O | broth dilution | ATCC27853 |  | > 64 µg/mL |
